How the values were obtained:
[1] = target: Homeodomain-interacting protein kinase 3 (Homo sapiens) (UniProt Q9H422); assay: Inhibition of His-tagged human HIPK3 catalytic domain expressed in baculovirus expression system at 1 uM by Selectscreen kinase assay
Outline: (§1)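 Single-point screen at 1 μM final against a panel of 25 kinases using a commercial profiling service; mean of three independent experiments each run in triplicate.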

[2] = target: Serine/threonine-protein kinase mTOR (Homo sapiens) (UniProt P42345); assay: Inhibition of GST-tagged partial length human mTOR catalytic domain (1360-2549 residues) expressed in baculovirus expression system at 1 uM by Selectscreen kinase assay; outline: as §1
MDA-MB-231 [3] = assay: Antiproliferative activity against human MDA-MB-231 cells assessed as cell viability at 0.1 uM measured after 48 hrs by MTT assay (reference value: 100%); assay type: functional; settings: read-out: Activity
[4] = Metabolic stability in rat liver microsomes assessed as parent compound remaining at 1 uM measured after 60 mins in absence of NADPH by LC-MS/MS analysis; assay type: ADME, Microsome; settings: read-out: Stabilty
Outline: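 Rat liver microsomes (0.5 mg/mL) were incubated at 37 °C with 1 μM compound in pH 7.4 potassium phosphate/MgCl2 buffer for 1 h, with buffer in place of the NADPH regeneration system. After acetonitrile precipitation, percent parent remaining was measured by LC-MS/MS.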

A549 [5] = assay: Antiproliferative activity against human A549 cells assessed as cell viability at 0.5 uM measured after 48 hrs by MTT assay (reference value: 100%); assay type: functional; settings: read-out: Activity
MDA-MB-231 [6] = assay: Antiproliferative activity against human MDA-MB-231 cells assessed as cell viability at 0.5 uM measured after 48 hrs by MTT assay (reference value: 100%); assay type: functional; settings: read-out: Activity
MDA-MB-231 [7] = assay: Induction of apoptosis in human MDA-MB-231 cells assessed as early apoptotic cells at 0.2 uM incubated for 48 hrs by Annexin V-FITC/PI staining based flow cytometric analysis (reference value: 1.58%); assay type: functional
MDA-MB-231 [8] = assay: Antiproliferative activity against human MDA-MB-231 cells assessed as reduction in cell viability at 0.1 to 2.5 uM by MTT assay; assay type: functional, cell-based; settings: dose 0.1-2.5 µM, time 24-72 hrs, TDE = time-dependent effect
MDA-MB-231 [9] = assay: Antiproliferative activity against human MDA-MB-231 cells assessed as inhibition of cell growth measured after 72 hrs by MTT assay; assay type: functional, cell-based; settings: MDA-MB-231, 72 h
Outline: (§2)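 Cells were seeded at 4000–5000/well and held 24 h at 37 °C in 5% CO2. Compounds were added at the indicated final concentrations and incubated 72 h. MTT was added (5 mg/mL in PBS, stated as final) for 4 h at 37 °C. Formazan was dissolved in DMSO and absorbance read at 490 nm. The 50% growth-inhibitory concentration is the mean of three independent experiments ± SE.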

MDA-MB-231 [10] = assay: Antiproliferative activity against human MDA-MB-231 cells assessed as cell viability at 0.1 uM measured after 24 hrs by MTT assay (reference value: 100%); assay type: functional; settings: read-out: Activity
[11] = target: Protein kinase C theta type (Homo sapiens) (UniProt Q04759); assay: Inhibition of His-tagged full length human PKC theta expressed in baculovirus expression system at 1 uM by Selectscreen kinase assay; outline: as §1
HK-2 = assay: Cytotoxicity against human HK2 cells assessed as inhibition of cell proliferation measured after 72 hrs by MTT assay; assay type: cell-based; settings: HK-2, 72 h; outline: as §2
A549 [12] = assay: Antiproliferative activity against human A549 cells assessed as cell viability at 0.5 uM measured after 72 hrs by MTT assay (reference value: 100%); assay type: functional; settings: read-out: Activity
MDA-MB-231 [13] = assay: Inhibition of cell migration in human MDA-MB-231 cells measured after 48 hrs by wound healing assay; assay type: functional, cell-based; settings: dose 0.15-0.6 µM
Outline: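 MDA-MB-231 cells (2×10^6/well) were grown to confluence and the monolayer was scratched with a pipette tip. Cells were washed with PBS, kept in serum-free medium and treated with DMSO or compound at 0.15, 0.3 or 0.6 μM for 48 h. Wound closure was photographed by inverted microscope at 24 and 48 h.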

MDA-MB-231 [14] = assay: Antiproliferative activity against human MDA-MB-231 cells assessed as reduction in cell viability measured after 24 to 72 hrs by MTT assay; assay type: functional, cell-based; settings: dose 0.1-2.5 µM, time 24-72 hrs
A549 [15] = assay: Antiproliferative activity against human A549 cells assessed as inhibition of cell growth measured after 72 hrs by MTT assay; assay type: functional, cell-based; settings: A549, 72 h; outline: as §2
A549 [16] = assay: Antiproliferative activity against human A549 cells assessed as cell viability at 0.1 uM measured after 72 hrs by MTT assay (reference value: 100%); assay type: functional; settings: read-out: Activity
MDA-MB-231 [17] = assay: Induction of cell cycle arrest in human MDA-MB-231 cells assessed as accumulation of cells at G0/G1 phase at 0.1 uM measured after 48 hrs by PI staining based flow cytometry method (reference value: 43.43%); assay type: functional
[18] = Half life in rat liver microsomes at 1 uM measured up to 60 mins in presence of NADPH by LC-MS/MS analysis; assay type: ADME, Microsome
Outline: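 Rat liver microsomes (0.5 mg/mL) were incubated with 1 μM test compound at 37 °C in potassium phosphate buffer (pH 7.4, 100 mM, 10 mM MgCl2). The reaction was started with prewarmed NADPH cofactor (1 mmol). It was sampled at 0, 5, 10, 20, 30 and 60 min and quenched with cold acetonitrile. Protein was removed by centrifugation and the supernatant analysed by LC-MS/MS.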

Focal adhesion kinase 1 = Focal adhesion kinase 1 (Homo sapiens, UniProt Q05397); assay: Inhibition of GST-tagged full length human FAK expressed in baculovirus expression system at 1 uM by Selectscreen kinase assay; outline: as §1
[19] = target: ALK tyrosine kinase receptor (Homo sapiens) (UniProt Q9UM73); assay: Inhibition of GST-tagged human ALK expressed in baculovirus expression system at 1 uM by Selectscreen kinase assay; outline: as §1
[20] = target: Calcium/calmodulin-dependent protein kinase kinase 2 (Homo sapiens) (UniProt Q96RR4); assay: Inhibition of GST-tagged full length human CAMKK2 expressed in baculovirus expression system at 1 uM by Selectscreen kinase assay
Outline: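 Commercial SelectScreen profiling panel of 25 kinases, test compound at 1 μM. Values are the mean of three independent experiments, each run in triplicate.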

MDA-MB-231 [21] = assay: Induction of cell cycle arrest in human MDA-MB-231 cells assessed as accumulation of cells at G2/M phase at 0.1 uM measured after 48 hrs by PI staining based flow cytometry method (reference value: 17.40%); assay type: functional

Sequence of ALK tyrosine kinase receptor (Homo sapiens) (Q9UM73 19-1620 limits assumed): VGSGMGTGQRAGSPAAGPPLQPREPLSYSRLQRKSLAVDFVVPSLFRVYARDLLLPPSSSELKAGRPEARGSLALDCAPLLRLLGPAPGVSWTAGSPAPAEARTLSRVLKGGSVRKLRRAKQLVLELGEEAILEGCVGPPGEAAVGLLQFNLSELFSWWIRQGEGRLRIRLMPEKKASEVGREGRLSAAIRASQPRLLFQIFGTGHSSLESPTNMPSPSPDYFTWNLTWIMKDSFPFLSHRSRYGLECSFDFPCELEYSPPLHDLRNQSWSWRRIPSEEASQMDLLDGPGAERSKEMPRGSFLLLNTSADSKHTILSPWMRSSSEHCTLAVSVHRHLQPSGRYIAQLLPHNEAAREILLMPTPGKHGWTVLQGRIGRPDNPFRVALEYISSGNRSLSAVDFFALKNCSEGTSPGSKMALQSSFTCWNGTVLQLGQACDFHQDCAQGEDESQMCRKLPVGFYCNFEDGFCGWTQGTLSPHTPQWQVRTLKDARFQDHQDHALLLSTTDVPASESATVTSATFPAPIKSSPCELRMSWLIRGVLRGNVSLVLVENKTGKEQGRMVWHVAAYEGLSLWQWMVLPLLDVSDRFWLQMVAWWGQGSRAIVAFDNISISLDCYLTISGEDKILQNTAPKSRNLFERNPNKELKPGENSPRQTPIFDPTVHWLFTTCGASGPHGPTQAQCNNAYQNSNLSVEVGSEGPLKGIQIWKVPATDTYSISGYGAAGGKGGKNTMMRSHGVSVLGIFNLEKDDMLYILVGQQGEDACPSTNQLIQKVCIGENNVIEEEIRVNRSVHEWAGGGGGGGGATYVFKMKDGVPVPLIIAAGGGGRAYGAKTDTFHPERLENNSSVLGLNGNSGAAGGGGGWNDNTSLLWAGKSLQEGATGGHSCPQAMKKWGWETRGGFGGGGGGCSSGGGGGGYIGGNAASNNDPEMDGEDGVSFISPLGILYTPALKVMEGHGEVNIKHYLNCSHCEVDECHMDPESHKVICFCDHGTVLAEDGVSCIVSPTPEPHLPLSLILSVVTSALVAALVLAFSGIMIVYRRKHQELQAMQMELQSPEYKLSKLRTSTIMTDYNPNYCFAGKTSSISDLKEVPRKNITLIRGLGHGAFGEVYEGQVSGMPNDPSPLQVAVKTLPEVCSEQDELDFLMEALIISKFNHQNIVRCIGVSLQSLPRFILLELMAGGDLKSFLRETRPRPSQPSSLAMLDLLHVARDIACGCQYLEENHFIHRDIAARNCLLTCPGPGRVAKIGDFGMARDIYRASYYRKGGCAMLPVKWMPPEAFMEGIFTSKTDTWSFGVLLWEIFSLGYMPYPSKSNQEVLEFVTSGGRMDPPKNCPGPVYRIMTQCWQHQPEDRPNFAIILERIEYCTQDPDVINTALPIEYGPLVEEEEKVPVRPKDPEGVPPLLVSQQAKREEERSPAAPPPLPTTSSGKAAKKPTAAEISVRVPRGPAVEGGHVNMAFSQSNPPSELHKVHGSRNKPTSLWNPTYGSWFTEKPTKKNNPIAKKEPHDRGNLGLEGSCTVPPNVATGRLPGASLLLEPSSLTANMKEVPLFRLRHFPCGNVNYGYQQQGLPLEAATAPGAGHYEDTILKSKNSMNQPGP
Sequence of Homeodomain-interacting protein kinase 3 (Homo sapiens) (Q9H422 whole entry, looked up, the tested form may be a part): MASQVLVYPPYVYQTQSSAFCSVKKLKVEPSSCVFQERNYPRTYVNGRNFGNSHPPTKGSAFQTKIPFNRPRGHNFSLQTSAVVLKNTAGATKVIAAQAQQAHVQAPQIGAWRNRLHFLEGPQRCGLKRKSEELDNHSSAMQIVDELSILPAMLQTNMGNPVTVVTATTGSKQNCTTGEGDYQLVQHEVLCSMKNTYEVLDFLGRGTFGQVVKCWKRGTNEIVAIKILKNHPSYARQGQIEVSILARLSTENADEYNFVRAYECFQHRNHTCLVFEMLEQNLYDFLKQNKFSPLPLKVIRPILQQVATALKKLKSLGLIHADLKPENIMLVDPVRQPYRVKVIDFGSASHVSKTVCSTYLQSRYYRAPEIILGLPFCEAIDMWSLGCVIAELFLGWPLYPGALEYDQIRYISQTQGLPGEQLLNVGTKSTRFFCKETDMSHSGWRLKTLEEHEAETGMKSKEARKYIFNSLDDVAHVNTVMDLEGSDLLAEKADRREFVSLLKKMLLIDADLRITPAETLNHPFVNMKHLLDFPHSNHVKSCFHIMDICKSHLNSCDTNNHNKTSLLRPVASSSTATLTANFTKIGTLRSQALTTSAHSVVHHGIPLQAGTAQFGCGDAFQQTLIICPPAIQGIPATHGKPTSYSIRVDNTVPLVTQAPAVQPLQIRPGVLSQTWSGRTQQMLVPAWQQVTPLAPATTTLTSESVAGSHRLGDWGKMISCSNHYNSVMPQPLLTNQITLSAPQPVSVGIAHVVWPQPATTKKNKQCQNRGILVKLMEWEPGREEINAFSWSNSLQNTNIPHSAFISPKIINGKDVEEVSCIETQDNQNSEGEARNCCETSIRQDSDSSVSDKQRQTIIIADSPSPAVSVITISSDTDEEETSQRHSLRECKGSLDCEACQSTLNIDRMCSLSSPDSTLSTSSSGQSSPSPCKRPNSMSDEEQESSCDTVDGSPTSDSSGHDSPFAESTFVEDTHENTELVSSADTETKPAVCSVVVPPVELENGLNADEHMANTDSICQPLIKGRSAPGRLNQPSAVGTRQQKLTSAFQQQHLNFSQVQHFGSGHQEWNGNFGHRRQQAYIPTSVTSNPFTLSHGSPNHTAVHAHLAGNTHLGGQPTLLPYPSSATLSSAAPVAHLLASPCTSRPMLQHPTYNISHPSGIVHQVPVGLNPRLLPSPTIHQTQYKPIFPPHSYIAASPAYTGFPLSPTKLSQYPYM
Sequence of Focal adhesion kinase 1 (Q05397 2-1052 limits assumed): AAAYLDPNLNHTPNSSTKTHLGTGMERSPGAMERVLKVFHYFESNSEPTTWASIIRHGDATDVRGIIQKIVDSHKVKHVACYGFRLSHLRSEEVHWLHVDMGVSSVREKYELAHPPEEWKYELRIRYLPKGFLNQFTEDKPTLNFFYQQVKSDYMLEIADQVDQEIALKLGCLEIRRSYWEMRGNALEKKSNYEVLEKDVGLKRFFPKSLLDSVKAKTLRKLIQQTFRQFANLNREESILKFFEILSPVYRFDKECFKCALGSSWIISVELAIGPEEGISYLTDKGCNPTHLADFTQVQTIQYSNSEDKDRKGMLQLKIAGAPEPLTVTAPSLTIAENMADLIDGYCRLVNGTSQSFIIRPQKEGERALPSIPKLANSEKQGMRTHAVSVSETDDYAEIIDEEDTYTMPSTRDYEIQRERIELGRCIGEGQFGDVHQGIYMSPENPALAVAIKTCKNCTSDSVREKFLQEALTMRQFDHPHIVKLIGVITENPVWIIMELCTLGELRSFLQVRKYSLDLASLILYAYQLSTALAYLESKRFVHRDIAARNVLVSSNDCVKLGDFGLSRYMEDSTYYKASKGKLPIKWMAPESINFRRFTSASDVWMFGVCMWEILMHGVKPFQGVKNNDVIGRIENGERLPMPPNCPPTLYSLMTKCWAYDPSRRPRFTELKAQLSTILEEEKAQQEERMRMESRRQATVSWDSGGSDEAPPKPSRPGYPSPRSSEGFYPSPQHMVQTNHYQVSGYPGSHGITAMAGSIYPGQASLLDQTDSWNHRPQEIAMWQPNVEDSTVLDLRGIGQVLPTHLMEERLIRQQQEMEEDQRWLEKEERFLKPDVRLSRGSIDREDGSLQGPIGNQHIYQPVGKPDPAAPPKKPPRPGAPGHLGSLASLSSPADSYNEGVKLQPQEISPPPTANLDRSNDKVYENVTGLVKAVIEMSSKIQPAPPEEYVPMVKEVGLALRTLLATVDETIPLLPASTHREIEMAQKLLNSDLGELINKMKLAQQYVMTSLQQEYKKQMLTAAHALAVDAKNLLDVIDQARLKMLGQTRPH
Sequence of Calcium/calmodulin-dependent protein kinase kinase 2 (Homo sapiens) (Q96RR4 2-588 limits assumed): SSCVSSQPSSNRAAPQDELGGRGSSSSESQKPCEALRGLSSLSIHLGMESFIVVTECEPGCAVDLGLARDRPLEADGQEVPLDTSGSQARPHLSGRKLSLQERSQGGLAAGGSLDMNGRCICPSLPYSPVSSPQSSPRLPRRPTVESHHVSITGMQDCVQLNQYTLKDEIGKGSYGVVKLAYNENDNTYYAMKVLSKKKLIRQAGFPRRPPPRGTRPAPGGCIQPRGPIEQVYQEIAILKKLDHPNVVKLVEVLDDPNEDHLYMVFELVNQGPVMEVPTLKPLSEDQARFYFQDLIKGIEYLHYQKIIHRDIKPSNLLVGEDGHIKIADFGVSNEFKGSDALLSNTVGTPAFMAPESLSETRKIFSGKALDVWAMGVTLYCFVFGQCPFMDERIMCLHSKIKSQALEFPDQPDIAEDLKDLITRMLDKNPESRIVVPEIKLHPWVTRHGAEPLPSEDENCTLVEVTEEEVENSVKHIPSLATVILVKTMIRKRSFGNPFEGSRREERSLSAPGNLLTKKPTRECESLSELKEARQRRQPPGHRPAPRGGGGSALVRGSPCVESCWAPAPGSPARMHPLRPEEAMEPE

inhibition [1]: 72%
inhibition [2]: 2%
remaining at 1 h, 1 µM [4]: 92.1%
IC50 (MDA-MB-231 [9]): 190 nM
inhibition [11]: 48%
IC50 (A549 [15]): 270 nM
half-life at 1 µM [18]: 2.23 h
inhibition (Focal adhesion kinase 1): 100%
inhibition [19]: 95%
inhibition [20]: 77%
Structure (SMILES): COc1ccccc1-c1csc2cnc(Nc3ccc(C(=O)NC4CCNCC4)c(F)c3)nc12
viability at 0.1 µM (MDA-MB-231 [3]): 74.1%
viability at 0.5 µM (A549 [5]): 47.4%
viability at 0.5 µM (MDA-MB-231 [6]): 40.7%
Activity (MDA-MB-231 [7]): 9.78%
Activity (MDA-MB-231 [8]): Tde
viability at 0.1 µM (MDA-MB-231 [10]): 97.6%
IC50 (HK-2): 3320 nM
viability at 0.5 µM (A549 [12]): 32.2%
inhibition (MDA-MB-231 [13]): Dose-dependent effect
Activity (MDA-MB-231 [14]): Dose-dependent effect
viability at 0.1 µM (A549 [16]): 66.9%
Activity (MDA-MB-231 [17]): 45.25%
Activity (MDA-MB-231 [21]): 12.79%

— ChEMBL document CHEMBL4765248, “Design, synthesis, biological evaluation and molecular docking study of novel thieno[3,2-d]pyrimidine derivatives as potent FAK inhibitors” (Eur J Med Chem, 2020)
